Measured values taken from ChEMBL document CHEMBL5678806, “NMS-P937, an orally available, specific small-molecule polo-like kinase 1 inhibitor with antitumor activity in solid and hematologic malignancies” (Mol Cancer Ther, 2012).
Active and inactive are the calls of the source. The rule behind the calls is not given here.

Experiments:
LP-1 = test: Antiproliferative activity against human LP-1 cells assessed as inhibition of cell growth incubated for 72 hrs by cell-titer glo assay; assay type: functional, cell-based; conditions: LP-1, 72 h
Outline: (§1)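 Cells seeded at 10,000–30,000/cm² (adherent) or 100,000/mL (nonadherent) in medium with 10% fetal calf serum; after 24 h, treated in duplicate with serial dilutions for 72 h. Viable cell number read by CellTiter-Glo luminescence; IC50 from sigmoidal fit; at least two independent experiments.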

[1] = target: T1, Tyrosine-protein kinase SYK (Homo sapiens, UniProt P43405); test: Inhibition of N-terminal His6-tagged recombinant full-length human Syk expressed in baculovirus infected Sf21 cells assessed as residual activity at 1 uM relative to control
[2] = target: Proto-oncogene tyrosine-protein kinase ROS (Homo sapiens, UniProt P08922); test: Inhibition of ROS (unknown origin) in presence of [gamma-33P]ATP
Proto-oncogene tyrosine-protein kinase ROS, sequence (P08922 whole entry): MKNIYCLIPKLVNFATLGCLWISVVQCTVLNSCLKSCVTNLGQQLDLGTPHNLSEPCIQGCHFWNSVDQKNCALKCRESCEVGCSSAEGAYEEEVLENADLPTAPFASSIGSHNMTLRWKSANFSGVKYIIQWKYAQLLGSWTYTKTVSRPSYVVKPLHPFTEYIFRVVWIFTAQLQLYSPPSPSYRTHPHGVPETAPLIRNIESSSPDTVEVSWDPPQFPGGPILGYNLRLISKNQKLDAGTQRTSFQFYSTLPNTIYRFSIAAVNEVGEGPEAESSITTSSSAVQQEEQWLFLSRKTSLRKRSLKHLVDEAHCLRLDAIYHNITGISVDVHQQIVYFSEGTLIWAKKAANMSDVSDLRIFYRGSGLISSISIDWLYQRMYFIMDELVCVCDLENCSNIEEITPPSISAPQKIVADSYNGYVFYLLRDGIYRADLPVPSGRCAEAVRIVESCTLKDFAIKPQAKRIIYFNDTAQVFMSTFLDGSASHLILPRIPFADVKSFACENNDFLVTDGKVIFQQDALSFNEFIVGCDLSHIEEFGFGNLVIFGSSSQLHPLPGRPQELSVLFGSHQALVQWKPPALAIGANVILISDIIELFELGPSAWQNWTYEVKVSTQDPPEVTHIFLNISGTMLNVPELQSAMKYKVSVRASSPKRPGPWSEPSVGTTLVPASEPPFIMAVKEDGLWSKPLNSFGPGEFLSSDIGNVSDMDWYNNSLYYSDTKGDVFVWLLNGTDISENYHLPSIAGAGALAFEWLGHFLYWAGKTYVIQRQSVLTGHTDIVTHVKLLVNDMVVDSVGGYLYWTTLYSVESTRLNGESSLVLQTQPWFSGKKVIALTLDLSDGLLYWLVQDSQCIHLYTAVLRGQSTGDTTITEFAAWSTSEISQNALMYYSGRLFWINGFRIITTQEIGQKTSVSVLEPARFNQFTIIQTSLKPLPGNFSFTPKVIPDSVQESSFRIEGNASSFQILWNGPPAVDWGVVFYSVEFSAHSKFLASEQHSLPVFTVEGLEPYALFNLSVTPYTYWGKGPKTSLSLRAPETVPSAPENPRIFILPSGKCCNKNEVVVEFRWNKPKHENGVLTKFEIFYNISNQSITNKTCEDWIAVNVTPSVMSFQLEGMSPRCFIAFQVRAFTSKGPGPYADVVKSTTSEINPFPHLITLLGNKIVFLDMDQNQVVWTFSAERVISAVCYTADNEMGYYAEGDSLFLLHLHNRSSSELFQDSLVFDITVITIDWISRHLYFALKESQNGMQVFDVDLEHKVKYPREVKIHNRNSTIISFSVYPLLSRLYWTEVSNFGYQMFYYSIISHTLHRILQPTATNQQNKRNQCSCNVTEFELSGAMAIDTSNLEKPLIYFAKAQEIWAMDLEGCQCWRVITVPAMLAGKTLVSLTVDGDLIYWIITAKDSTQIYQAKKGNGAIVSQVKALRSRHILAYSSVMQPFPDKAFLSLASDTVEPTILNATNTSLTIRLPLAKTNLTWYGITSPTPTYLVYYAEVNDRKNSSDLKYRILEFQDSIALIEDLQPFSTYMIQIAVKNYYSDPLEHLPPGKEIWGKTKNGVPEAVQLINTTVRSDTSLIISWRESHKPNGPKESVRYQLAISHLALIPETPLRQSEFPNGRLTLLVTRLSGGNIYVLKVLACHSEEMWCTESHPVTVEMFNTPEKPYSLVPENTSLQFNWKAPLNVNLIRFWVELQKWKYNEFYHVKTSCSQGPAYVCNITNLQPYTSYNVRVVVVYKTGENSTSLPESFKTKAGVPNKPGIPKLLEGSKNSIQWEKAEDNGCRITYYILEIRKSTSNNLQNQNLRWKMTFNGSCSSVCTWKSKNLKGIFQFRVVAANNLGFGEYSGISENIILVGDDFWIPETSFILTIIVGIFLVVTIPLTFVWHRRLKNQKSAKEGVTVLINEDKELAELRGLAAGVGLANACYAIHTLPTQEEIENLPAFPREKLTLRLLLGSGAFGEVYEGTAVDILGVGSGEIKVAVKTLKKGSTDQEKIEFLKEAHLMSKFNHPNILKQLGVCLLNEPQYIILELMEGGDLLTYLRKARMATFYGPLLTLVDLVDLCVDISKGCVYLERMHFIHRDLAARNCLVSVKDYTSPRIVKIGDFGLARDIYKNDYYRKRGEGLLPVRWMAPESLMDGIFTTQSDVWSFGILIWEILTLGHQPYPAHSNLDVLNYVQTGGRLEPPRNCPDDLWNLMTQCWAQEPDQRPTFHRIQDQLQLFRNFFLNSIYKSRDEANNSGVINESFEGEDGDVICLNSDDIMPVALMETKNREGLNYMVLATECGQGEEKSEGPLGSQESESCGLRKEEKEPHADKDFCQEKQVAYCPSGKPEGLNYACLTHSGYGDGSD

[3] = target: MAP kinase-activated protein kinase 2 (Homo sapiens, UniProt P49137); test: Inhibition of MAPKAPK2 (unknown origin) in presence of [gamma-33P]ATP
[4] = Cmax in nu/nu mouse at 10 mg/kg, iv by LC-MS analysis; assay type: ADME, organism-based; conditions: in vivo
U-251 = test: Antiproliferative activity against human U-251 cells assessed as inhibition of cell growth incubated for 72 hrs by cell-titer glo assay; assay type: functional, cell-based; conditions: U-251, 72 h
NCI-H1650 = test: Antiproliferative activity against human NCI-H1650 cells assessed as inhibition of cell growth incubated for 72 hrs by cell-titer glo assay; assay type: functional, cell-based; conditions: NCI-H1650, 72 h
Outline: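 Cells from ATCC or ECACC, kept in supplier-recommended medium with 1% penicillin-streptomycin at 37°C, 5% CO₂. Seeded at 10,000–30,000/cm² (adherent) or 100,000/mL (nonadherent) in medium with 10% fetal calf serum. Dosed after 24 h in duplicate with serial dilutions. Viable cells read by CellTiter-Glo 72 h later. IC50 from sigmoidal fit. At least two independent experiments.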

[5] = target: T1, Tyrosine-protein kinase SYK; test: Inhibition of N-terminal His6-tagged recombinant full-length human Syk expressed in baculovirus infected Sf21 cells assessed as residual activity at 0.1 uM relative to control
[6] = Inhibition of AUR2 (unknown origin) in presence of [gamma-33P]ATP; parameters: species or system Homo sapiens
NHDF = test: Induction of mitosis in human NHDF cells at 0.0001 to 100 uM incubated for >= 24 hrs followed by compound washout by cell titer glow assay; assay type: toxicity, cell-based; conditions: dose 0.0001-100 µM
HEL = test: Antiproliferative activity against human HEL cells assessed as inhibition of cell growth incubated for 72 hrs by cell-titer glo assay; assay type: functional, cell-based; outline: as §1
[7] = target: RAC-alpha serine/threonine-protein kinase (Homo sapiens, UniProt P31749); test: Inhibition of AKT1 (unknown origin) in presence of [gamma-33P]ATP
A2780 [8] = test: In vivo inhibition of PLK1 in human A2780 cells xenografted in nu/nu mouse assessed as increased TCTP phosphorylation on Ser46 at 60 mg/kg, po administered for 6 to 12 hrs hrs by Western blotting analysis; assay type: functional, organism-based; conditions: time lower 6.0 hrs, time upper […]
U2OS [9] = test: Antiproliferative activity against human U2OS cells assessed as inhibition of cell growth incubated for 72 hrs by cell-titer glo assay; assay type: functional, cell-based
[10] = target: BDNF/NT-3 growth factors receptor (Homo sapiens) (UniProt Q16620); test: Inhibition of N-terminal His6 tagged recombinant human TrkB (455 to end residues) expressed in baculovirus infected Sf21 cells assessed as residual activity at 0.1 uM relative to control
BDNF/NT-3 growth factors receptor (Homo sapiens), sequence (Q16620 32-822 limits assumed): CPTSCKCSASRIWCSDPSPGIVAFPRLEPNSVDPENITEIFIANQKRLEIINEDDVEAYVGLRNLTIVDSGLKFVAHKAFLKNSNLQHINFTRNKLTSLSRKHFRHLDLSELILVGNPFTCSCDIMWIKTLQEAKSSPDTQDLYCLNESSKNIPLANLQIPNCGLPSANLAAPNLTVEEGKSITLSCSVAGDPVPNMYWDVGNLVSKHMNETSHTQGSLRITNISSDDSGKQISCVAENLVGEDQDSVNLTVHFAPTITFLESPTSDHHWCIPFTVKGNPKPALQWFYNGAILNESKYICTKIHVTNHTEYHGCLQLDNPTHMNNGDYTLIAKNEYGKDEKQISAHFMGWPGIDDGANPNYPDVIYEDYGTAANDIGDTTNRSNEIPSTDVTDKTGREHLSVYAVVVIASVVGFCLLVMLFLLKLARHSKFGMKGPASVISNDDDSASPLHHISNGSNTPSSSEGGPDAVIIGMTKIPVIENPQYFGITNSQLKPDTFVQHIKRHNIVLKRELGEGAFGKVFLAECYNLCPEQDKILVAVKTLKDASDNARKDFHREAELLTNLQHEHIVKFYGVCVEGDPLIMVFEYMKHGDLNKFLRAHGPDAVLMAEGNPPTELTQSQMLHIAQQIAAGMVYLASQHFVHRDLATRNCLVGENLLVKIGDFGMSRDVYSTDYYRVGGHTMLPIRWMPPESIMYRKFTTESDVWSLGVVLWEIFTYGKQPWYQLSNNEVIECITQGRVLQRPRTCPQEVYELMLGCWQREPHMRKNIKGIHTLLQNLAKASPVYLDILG

[11] = target: PDPK1, 3-phosphoinositide-dependent protein kinase 1 (Homo sapiens) (UniProt O15530); test: Inhibition of N-terminal His6-tagged recombinant human PDK1 (52 to end residues) expressed in baculovirus infected Sf21 cells assessed as residual activity at 1 uM relative to control
PDPK1, 3-phosphoinositide-dependent protein kinase 1 (Homo sapiens), sequence (O15530 whole entry, looked up): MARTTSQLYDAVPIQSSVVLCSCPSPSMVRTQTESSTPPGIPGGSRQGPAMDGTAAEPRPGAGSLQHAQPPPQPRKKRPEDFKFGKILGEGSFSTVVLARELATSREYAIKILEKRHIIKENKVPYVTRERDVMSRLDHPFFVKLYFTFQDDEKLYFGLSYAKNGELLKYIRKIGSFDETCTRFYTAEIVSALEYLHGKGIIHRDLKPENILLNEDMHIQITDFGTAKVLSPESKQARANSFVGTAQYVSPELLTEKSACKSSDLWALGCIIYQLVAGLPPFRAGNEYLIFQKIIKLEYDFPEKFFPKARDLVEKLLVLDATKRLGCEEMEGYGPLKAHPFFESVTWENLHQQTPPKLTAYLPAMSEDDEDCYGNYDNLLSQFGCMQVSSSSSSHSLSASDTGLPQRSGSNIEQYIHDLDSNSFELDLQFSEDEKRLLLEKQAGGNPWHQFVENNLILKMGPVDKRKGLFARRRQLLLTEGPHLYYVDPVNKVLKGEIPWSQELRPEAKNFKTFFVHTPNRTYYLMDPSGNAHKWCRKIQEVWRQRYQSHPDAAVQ

HCC1419 = test: Antiproliferative activity against human HCC1419 cells assessed as inhibition of cell growth incubated for 72 hrs by cell-titer glo assay; assay type: functional, cell-based; conditions: HCC1419, 72 h; outline: as §1
[12] = target: Mitogen-activated protein kinase 12 (Homo sapiens) (UniProt P53778); test: Inhibition of recombinant GST fusion protein corresponding to full-length human SAPK3 expressed in E. coli assessed as residual activity at 1 uM relative to control
HL-60 = test: Antitumor activity against human HL-60 cells xenografted in nu/nu mouse assessed as efficacy parameter L0 at 60 mg/kg, po administered for 10 days relative to control; assay type: functional; conditions: time 10 day
[13] = target: Rho-associated protein kinase 1 (Homo sapiens) (UniProt Q13464); test: Inhibition of N-terminal His6-tagged recombinant human ROCK-I (17 to 535 residues) expressed in baculovirus infected Sf21 cells assessed as residual activity at 0.1 uM relative to control
Rho-associated protein kinase 1 (Homo sapiens), sequence (Q13464 2-1354 limits assumed): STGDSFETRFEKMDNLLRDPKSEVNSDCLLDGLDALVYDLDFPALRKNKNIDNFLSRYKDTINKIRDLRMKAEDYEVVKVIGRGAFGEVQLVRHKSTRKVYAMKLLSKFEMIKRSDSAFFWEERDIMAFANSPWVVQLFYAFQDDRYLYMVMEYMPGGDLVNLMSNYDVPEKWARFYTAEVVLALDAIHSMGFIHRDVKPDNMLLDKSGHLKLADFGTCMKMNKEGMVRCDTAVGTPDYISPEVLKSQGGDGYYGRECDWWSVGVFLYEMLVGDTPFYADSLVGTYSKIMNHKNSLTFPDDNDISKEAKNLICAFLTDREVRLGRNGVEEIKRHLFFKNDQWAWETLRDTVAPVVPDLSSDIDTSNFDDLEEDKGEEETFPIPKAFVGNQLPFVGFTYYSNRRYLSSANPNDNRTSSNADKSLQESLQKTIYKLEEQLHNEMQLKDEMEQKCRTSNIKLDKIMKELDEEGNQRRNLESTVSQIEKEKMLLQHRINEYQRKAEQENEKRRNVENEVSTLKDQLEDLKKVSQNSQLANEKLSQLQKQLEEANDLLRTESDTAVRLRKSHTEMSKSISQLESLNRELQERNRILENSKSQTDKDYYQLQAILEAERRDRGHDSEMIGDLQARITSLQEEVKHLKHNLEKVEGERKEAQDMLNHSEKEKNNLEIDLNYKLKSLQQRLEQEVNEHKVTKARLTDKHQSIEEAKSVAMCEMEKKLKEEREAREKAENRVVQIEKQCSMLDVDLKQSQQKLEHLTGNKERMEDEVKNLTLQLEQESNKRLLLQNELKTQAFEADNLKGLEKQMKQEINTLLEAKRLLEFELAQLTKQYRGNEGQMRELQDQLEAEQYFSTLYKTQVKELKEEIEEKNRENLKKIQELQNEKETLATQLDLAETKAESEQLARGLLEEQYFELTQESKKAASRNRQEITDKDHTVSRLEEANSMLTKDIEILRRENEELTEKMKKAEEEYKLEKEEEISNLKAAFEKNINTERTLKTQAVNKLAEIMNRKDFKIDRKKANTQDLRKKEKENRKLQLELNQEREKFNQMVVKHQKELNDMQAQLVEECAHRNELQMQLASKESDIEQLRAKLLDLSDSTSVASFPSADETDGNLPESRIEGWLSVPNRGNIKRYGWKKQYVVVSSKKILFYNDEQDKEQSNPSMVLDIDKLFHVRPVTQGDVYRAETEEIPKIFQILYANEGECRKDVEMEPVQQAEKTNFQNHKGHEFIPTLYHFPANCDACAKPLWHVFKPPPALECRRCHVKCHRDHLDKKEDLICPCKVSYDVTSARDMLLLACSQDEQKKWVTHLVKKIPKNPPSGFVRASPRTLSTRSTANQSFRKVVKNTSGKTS

[14] = Antiproliferative activity against human SUPM2 cells assessed as inhibition of cell growth incubated for 72 hrs by cell-titer glo assay; assay type: functional, cell-based; conditions: SUP-M2, 72 h
UO-31 = test: Antiproliferative activity against human UO-31 cells assessed as inhibition of cell growth incubated for 72 hrs by cell-titer glo assay; assay type: functional, cell-based; conditions: UO-31, 72 h
U2OS [15] = test: Induction of cell death in human U2OS cells assessed as reduced cell number at 1 uM by time lapse microscopy analysis; assay type: functional, cell-based; conditions: time lower […], time upper 48.0 hrs, TDE = time-dependent effect
A2780 [16] = test: Antiproliferative activity against human A2780 cells assessed as reduction in cell number at 0.5 to 1 uM incubated for 8 hrs followed by compound washout and measured after 24 to 48 hrs by cell titer glow assay; assay type: functional, cell-based; conditions: dose 0.5-1 µM
Outline: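 A2780 cells exposed to 0.5 or 1 μmol/L for 8 hours, then compound withdrawn; cells replated and grown 24 and 48 hours in drug-free medium before assessing cell growth.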

HCC 2998 = test: Antiproliferative activity against human HCC 2998 cells assessed as inhibition of cell growth incubated for 72 hrs by cell-titer glo assay; assay type: functional, cell-based; conditions: HCC 2998, 72 h; outline: as §1
LS180 = test: Antiproliferative activity against human LS180 cells assessed as inhibition of cell growth incubated for 72 hrs by cell-titer glo assay; assay type: functional, cell-based; conditions: LS180, 72 h; outline: as §1
[17] = Inhibition of PKAalpha (unknown origin) in presence of [gamma-33P]ATP; parameters: species or system Homo sapiens
CAMA-1 = test: Antiproliferative activity against human CAMA-1 cells assessed as inhibition of cell growth incubated for 72 hrs by cell-titer glo assay; assay type: functional, cell-based; conditions: CAMA-1, 72 h
Outline: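 Cells seeded 10,000–30,000/cm² (adherent) or 100,000/mL (suspension) in medium with 10% fetal calf serum; after 24 h treated in duplicate with serial dilutions for 72 h. Viable cells read by CellTiter-Glo luminescence; IC50 from sigmoidal fit; at least two independent experiments.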

[18] = target: Mitogen-activated protein kinase kinase kinase 5 (Homo sapiens) (UniProt Q99683); test: Inhibition of N-Terminal GST and C-terminal His6-tagged recombinant human ASK1 (649 to 946 residues) expressed in E. coli cell assessed as residual activity at 0.1 uM relative to control
SW1417 = test: Antiproliferative activity against human SW1417 cells assessed as inhibition of cell growth incubated for 72 hrs by cell-titer glo assay; assay type: functional, cell-based; conditions: SW1417, 72 h

SMILES: CN1CCN(c2ccc(OC(F)(F)F)c(Nc3ncc4c(n3)-c3c(c(C(N)=O)nn3CCO)CC4)c2)CC1 [ONVANSERTIB]
- IC50 (LP-1): 0.059 µM
- Activity [1]: 89%
- IC50 [2]: > 10 µM
- IC50 [3]: > 10 µM
- Cmax [4]: 8.3 µM
- IC50 (U-251): 0.19 µM
- IC50 (NCI-H1650): 2.42 µM
- Activity [5]: 96%
- IC50 [6]: > 10 µM
- Activity (NHDF): Toxic
- IC50 (HEL): 0.048 µM
- IC50 [7]: > 10 µM
- inhibition (A2780 [8]): inactive
- IC50 (U2OS [9]): 0.285 µM
- Activity [10]: 145%
- Activity [11]: 144%
- IC50 (HCC1419): 0.042 µM
- Activity [12]: 113%
- Activity (HL-60): 0.06 g
- Activity [13]: 145%
- IC50 [14]: 0.043 µM
- IC50 (UO-31): 1.13 µM
- Activity (U2OS [15]): Tde
- Activity (A2780 [16]): Active
- IC50 (HCC 2998): 0.132 µM
- IC50 (LS180): 0.192 µM
- IC50 [17]: > 10 µM
- IC50 (CAMA-1): 0.35 µM
- Activity [18]: 123%
- IC50 (SW1417): 0.606 µM
